Source: PubChem BioAssay
An excerpt weighted towards active compounds, which were near 1.8% of everything screened.
M4 antag = human M4 muscarinic receptor antagonists, primary screen, CHO cells, Fluo-8 calcium fluorescence | CHO-hM4 cells, ACh EC80 | 360,000 tested, 0.73% active | inhibition, % at 3 µM | Muscarinic acetylcholine receptor M4 (Homo sapiens), P08173;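 active = inhibition above its plate's cutoff, the mean inhibition of sample wells plus 3 SD, cut at about 27% in these data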;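 also: 0% = acetylcholine EC80 with DMSO and 100% = DMSO without agonist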
M5 PAM = human M5 muscarinic receptor positive allosteric modulators, primary screen, CHO-K1 cells, Fluo-8 calcium fluorescence. Muscarinic acetylcholine receptor M5 (Homo sapiens), P08912. 360,000 tested, 0.3% active. activation, % at 3 µM. CHO-K1 hM5, ACh EC20 PAM; 0% = ACh EC20, 100% = ACh EC100;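 active = activation above the run cutoff, the mean activation of all test compounds plus 3 SD, cut at about 18% in these data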
Target sequence (P08912 whole entry, looked up): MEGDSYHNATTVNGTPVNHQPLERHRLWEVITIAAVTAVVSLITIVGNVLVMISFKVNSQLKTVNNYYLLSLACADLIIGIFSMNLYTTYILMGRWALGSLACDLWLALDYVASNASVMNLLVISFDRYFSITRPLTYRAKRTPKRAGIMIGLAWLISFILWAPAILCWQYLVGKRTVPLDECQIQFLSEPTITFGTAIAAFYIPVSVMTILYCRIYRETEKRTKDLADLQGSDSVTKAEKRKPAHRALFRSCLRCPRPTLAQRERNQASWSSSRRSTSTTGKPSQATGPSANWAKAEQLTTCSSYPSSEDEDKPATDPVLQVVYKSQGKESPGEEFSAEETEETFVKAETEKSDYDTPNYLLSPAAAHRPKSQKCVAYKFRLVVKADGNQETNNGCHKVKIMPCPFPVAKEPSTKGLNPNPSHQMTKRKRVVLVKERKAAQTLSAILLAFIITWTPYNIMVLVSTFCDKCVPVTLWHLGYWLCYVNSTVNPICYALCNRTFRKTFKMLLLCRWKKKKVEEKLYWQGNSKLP
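Test system: CHO-K1 hM5 cells / Doses: single-point, 3 µM nominal / Times: Post-acetylcholine fluorescence recording 140 s / Technique: Fluo-8 calcium fluorescence / Measure: Max/basal fluorescence ratio as % of EC20–EC100 ACh window / Benchmarks: low control EC20 acetylcholine (0%), high control EC100 acetylcholine (100%) / Replicates: one well per compound, no replicates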
M5 ag = human M5 muscarinic receptor agonists, primary screen, CHO-K1 cells, Fluo-8 calcium fluorescence | Muscarinic acetylcholine receptor M5 (Homo sapiens), P08912 | CHO-K1 hM5 cells; 0% DMSO wells, 100% maximal acetylcholine response | activation, % at 3 µM | 360,000 tested, 0.19% active;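 active = activation above the run's mean over test compounds plus 3 SD, cut at about 23% in these data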;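 also: signal is peak over basal fluorescence ratio across the kinetic read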
CHRM4 agonist = human M4 muscarinic receptor agonists, primary screen, CHO-K1 cells, Fluo-8 calcium fluorescence; AID 624127, 2012; CHO-K1 hM4/Gqi5; vehicle 0%, full acetylcholine response 100%; activation, % at 3 µM; 360,000 tested, 0.14% active;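 active = activation above the run mean over all test wells plus 3 SD, cut at about 32% in these data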;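 also: peak over basal fluorescence ratio per well then scaled between controls; 0% = DMSO wells and 100% = acetylcholine at EC100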
CHRM4 PAM = human M4 muscarinic receptor positive allosteric modulators, primary screen, CHO-K1 cells, Fluo-8 calcium fluorescence; CHO-K1 hM4/Gqi5, ACh EC20; 0% = ACh EC20, 100% = maximal ACh; activation, % at 3 µM; 360,000 tested, 0.4% active; AID 624126, 2012;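 active = activation above its plate's cutoff, the mean activation of sample wells plus 3 SD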
CHRM5 antagonist = human M5 muscarinic receptor antagonists, primary screen, CHO cells, Fluo-8 calcium fluorescence; Muscarinic acetylcholine receptor M5 (Homo sapiens), P08912; CHO-hM5 cells, ACh EC80; inhibition, % at 3 µM; 360,000 tested, 0.59% active; AID 624040, 2012;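 active = inhibition above a per-plate cutoff, the mean of that plate's test compounds plus 3 SD, cut at about 27% in these data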;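 also: 0% = acetylcholine EC80 with DMSO and 100% = DMSO without agonist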
Active calls of the source: *; ! = not confirmed by another sample.

SMILES | M4 antag | M5 PAM | M5 ag | CHRM4 agonist | CHRM4 PAM | CHRM5 antagonist
COc1ccc(/C=C2/CCC(CN3CCOCC3)C2=O)cc1 (configuration not stated) | 26 | 1 | 2 | 6 | -6 | 3
CCn1cc(C(=O)NCCOC)c(=O)c2ccc(C)nc21 | 0 | -16 | -4 | 0 | -2 | 0
COc1ccc(N2C(=O)c3cccc4cccc(c34)C2=O)cc1 | 1 | 2 | 1 | 0 | -4 | 9
CCOC(=O)C1C(=O)C=C(/C=C/c2ccc(N(C)C)cc2)CC1c1ccccc1 (configuration not stated) | 13 | -9 | 29* | 14 | -12 | 20
O=c1/c(=C/c2ccccc2)sc2nnc(-c3cccs3)n12 | 1 | 19* | 2 | 0 | 1 | 0
CCN(CC)CCOC(=O)C1(c2ccccc2)CCCC1 | 98* | -16 | -6 | 2 | -35 | 99*
CCSc1nsc(NC(=O)Nc2ccccc2F)n1 | 3 | -23 | 3 | 14 | -7 | 18
COCCNC(=O)C1(C)CCCN(C(=O)c2ccc(N(C)C)cc2)C1 (configuration not stated) | -3 | -2 | 0 | 0 | 5 | -2
O=C(NCCc1ccccc1C(F)(F)F)c1cc(COc2ccccc2)on1 | -4 | -5 | -2 | 1 | -1 | 5
CC(=O)C1=CCC(c2ccc(Cl)cc2)N(S(=O)(=O)c2ccc(C)cc2)C1 (configuration not stated) | 5 | -10 | -2 | 6 | -12 | 8
CCNC1=C(Cl)C(=O)c2ccccc2C1=O | 12 | -8 | -5 | -1 | 0 | -1
CCCN1C(=O)/C(=C/c2ccc(N3CCOCC3)cc2)NC1=S | 11 | -14 | 15 | 23 | -9 | 19
Cc1ccc(S(=O)(=O)N2C[C@H]3C(=O)C[C@@H](c4ccc(Cl)cc4)N(S(=O)(=O)c4ccccc4C)[C@H]3C[C@H]2c2ccccc2)cc1 | -12 | 4 | 2 | 2 | 0 | -6
O=C(NC1CC2CCC(C1)N2C(=O)NCc1ccccc1)C1CC1 (configuration not stated) | 30* | 2 | -6 | 1 | -16 | -3
CCC(=O)N1CCN(c2nc3ccccc3s2)CC1 | -4 | -4 | 4 | 4 | 4 | -1
COc1cc(/C=N/NC(=O)c2ccncc2)ccc1Oc1ccc([N+](=O)[O-])cn1 | -3 | 18* | 3 | 1 | -1 | -14
C=CCNC(=O)CSc1nnc(-c2ccccn2)n1Cc1ccccc1 | 2 | 22* | -3 | 1 | 11 | -4
Nc1ncnc2c1ccn2[C@H]1CN(Cc2ccc(Cl)cc2)C[C@@H](CO)O1 | -8 | -5 | 5 | 6 | 5 | 17
CCN1C(=NCCCCO)N[C@@H](c2cccc(F)c2)C(C(=O)OC)=C1C | -11 | 5 | -6 | 0 | 23* | -1
CCOC(=O)N1CCN(c2nc3ccc(C(=O)c4ccccc4)cc3n3cnnc23)CC1 | 1 | 16 | 7 | 1 | 31* | -2
COc1ccc(C(=O)C(C)[n+]2ccc(C)c3ccccc32)cc1[N+](=O)[O-] (configuration not stated) | 27* | -13 | -9 | 4 | -14 | 4
COc1cccc(/C=C/C(=O)OCC(=O)c2c[nH]c3ccccc23)c1 | -2 | -28 | -2 | 18 | -4 | 9
O=C(COc1ccccc1)N1c2ccccc2Sc2ccccc21 | 5 | -5 | -4 | -2 | -26 | 1
COCOCCn1cc(CN2CCS(=O)(=O)N(Cc3ccc(-c4ccc(Cl)c(Cl)c4)cc3)C(C(C)C)C2=O)nn1 (configuration not stated) | 4 | -3 | 0 | 6 | -3 | 13
CCCCn1c(N)c(N(CCOC)C(=O)C2CCN(S(=O)(=O)c3ccc(C)cc3C)CC2)c(=O)[nH]c1=O | 2 | -2 | 3 | 1 | 24* | 1
SMILES | M4 antag | M5 PAM | M5 ag | CHRM4 agonist | CHRM4 PAM | CHRM5 antagonist
COC(=O)Cn1c(=O)cnc2ccccc21 | 4 | 2 | 1 | -1 | 0 | -3
O=C(Nc1ccccc1)Nc1ccc(-n2ccc(C(F)(F)F)n2)cc1 | 45* | -36 | 6 | 25 | -62 | 51*
COC(=O)CCCC1=CC2=CC(=O)C(C)(OC(=O)c3cccs3)C(=O)C2=CN1Cc1ccccc1 (configuration not stated) | 4 | -3 | -3 | 1 | 10 | 9
CCOC(=O)c1c(-c2ccccc2)csc1NC(=O)/C(C#N)=C\c1ccc(O)c(OC)c1 | 1 | 12 | 31* | 3 | 1 | 17
O=C(NCc1cc(Cl)cc(Cl)c1)c1ccc2sc([C@H]3C[C@H](O)[C@@H](CO)O3)nc2c1 | 0 | -3 | 1 | 4 | -3 | 2
CC(=O)c1ccc(NC(=S)NC(NC(=O)c2ccco2)C(Cl)(Cl)Cl)cc1 (configuration not stated) | -12 | -11 | 27* | 12 | 3 | 4
CC(C)C/C=C1\CCc2c([nH]c3ccccc23)C1=O | -13 | 10 | 1 | 1 | 21* | 8
Cc1cc2c(cc1C)-n1nnnc1C(N1CCN(c3ncccc3C#N)CC1)C(=O)N2 (configuration not stated) | -17 | -9 | 8 | 13 | -2 | 19
COc1ccc(-n2c(CSc3nc(C)cc(C)n3)nnc2SCC(=O)Nc2nccs2)cc1 | -3 | -9 | 1 | 0 | 0 | 5
COC(=O)[C@@]12C[C@@H](CC(=O)N3CCCCC3)C(=O)N(Cc3ccco3)C1=CCC(C)(C)C2 | -1 | 5 | -1 | 1 | -5 | -4
CCCCNc1c(-c2ccc(OC)c(SC(C)CC)c2)nc2ccc(C)cn12 (configuration not stated) | 31*! | -30 | 1 | 16 | -4 | 14
CCCNC(=O)C1(C)CCN(C(=O)c2ccc(OC(F)F)cc2)C1 (configuration not stated) | -7 | 2 | 6 | 1 | 7 | -3
